Measured values taken from PMC3553303 (Biochemical pharmacology, 2012).

Legend:
FPR1 [1] = target: T1, FPR1 (Homo sapiens, UniProt P21462); assay: Ca2+ mobilization in FPR1-HL-60 cells; type: cell-based; conditions: percentage of the response induced by 5 nM fMLF
T1 sequence (P21462 1-350): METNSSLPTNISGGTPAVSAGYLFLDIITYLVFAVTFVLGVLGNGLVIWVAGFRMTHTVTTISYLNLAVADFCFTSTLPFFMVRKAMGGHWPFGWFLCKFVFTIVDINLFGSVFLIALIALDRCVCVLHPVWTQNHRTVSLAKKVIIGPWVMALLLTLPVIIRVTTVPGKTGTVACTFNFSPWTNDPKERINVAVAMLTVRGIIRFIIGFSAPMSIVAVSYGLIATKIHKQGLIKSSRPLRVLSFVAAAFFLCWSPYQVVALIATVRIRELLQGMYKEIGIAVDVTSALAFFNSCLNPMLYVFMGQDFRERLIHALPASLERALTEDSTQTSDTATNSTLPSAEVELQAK

FPR2 [2] = target: T2, FPR2 (Homo sapiens, UniProt P25090); assay: Ca2+ mobilization in FPR2-HL-60 cells; type: cell-based; conditions: percentage of the response induced by 5 nM WKYMVM
T2 sequence (P25090 1-351): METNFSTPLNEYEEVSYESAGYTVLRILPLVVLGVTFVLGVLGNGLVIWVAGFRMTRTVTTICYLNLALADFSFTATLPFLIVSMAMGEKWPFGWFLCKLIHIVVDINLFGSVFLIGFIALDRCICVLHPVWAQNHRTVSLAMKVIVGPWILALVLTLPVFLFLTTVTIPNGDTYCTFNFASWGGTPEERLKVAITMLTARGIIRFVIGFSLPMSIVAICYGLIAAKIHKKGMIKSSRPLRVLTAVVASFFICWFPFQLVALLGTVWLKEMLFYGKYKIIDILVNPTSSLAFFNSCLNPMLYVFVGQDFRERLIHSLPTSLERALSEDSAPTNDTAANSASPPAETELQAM

human neutrophils = assay: Neutrophil chemotaxis assay; type: cell-based; conditions: read-out: Neutrophils Chemotaxis EC50, N.A. = non-active
bombesin receptor (BB2) = bombesin receptor (BB2) (Homo sapiens, UniProt P30550); type: binding; conditions: read-out: Ki, displacement of [125I][Tyr4]bombesin; PC3 cells
FPR1 [3] = target: T1, FPR1; assay: PathHunter β-arrestin recruitment, FPR1-CHO-K1 cells; type: cell-based; conditions: read-out: β-arrestin recruitment EC50
FPR2 [4] = target: T2, FPR2; assay: PathHunter β-arrestin recruitment, FPR2-CHO-K1 cells; type: cell-based; conditions: read-out: β-arrestin recruitment EC50
Method in brief: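 The assay used the PathHunter enzyme-fragment complementation format in FPR2-transfected CHO-K1 cells. Thawed cells were plated at 5000/well in the kit medium and held 48 h at 37 °C with 5% CO2. Test compound was serially diluted at constant DMSO and added for 90 min at 37 °C, then detection reagent for 60 min at room temperature. Chemiluminescence was read.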

Chain of bombesin receptor (BB2) (P30550 whole entry): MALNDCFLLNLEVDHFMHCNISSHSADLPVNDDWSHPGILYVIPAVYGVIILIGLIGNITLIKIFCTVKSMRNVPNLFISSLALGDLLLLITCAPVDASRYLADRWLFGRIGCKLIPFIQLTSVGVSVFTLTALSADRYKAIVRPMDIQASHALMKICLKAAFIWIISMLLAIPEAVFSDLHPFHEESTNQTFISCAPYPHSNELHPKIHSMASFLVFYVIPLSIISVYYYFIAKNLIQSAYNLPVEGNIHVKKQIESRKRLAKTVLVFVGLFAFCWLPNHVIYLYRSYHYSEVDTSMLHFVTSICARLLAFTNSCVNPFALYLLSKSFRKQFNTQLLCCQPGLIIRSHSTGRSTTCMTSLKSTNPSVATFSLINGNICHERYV

SMILES	Ca2+ Mobilization in HL-60 cells FPR1 Efficacy (FPR1 [1]) [%]	Ca2+ Mobilization in HL-60 cells FPR2 Efficacy (FPR2 [2]) [%]	EC50 (human neutrophils) [µM]	Ki (bombesin receptor (BB2)) [µM]	EC50 (FPR1 [3]) [µM]	EC50 (FPR2 [4]) [µM]
COc1ccc(C2(CNC(=O)[C@](C)(Cc3c[nH]c4ccccc34)NC(=O)Nc3ccc([N+](=O)[O-])cc3)CCCCC2)nc1 [PD176252]	100	90	0.81 ± 0.22	0.066	3.8 ± 1.1	8.8 ± 2
C[C@@](Cc1c[nH]c2ccccc12)(NC(=O)Nc1ccc([N+](=O)[O-])cc1)C(=O)NCC1(c2ccccn2)CCCCC1 [PD168368]		75	0.7 ± 0.15			11.1 ± 2.8
